Data as given in ChEMBL document CHEMBL4364301 (Eur J Med Chem, 2019).
Activity calls are given as the source filed them. The rule behind the calls is not given here.

How the values were obtained:
CWR22R [1] = experiment: Antitumor activity against human 22Rv1 cells xenografted in NMRI mouse assessed as inhibition of tumor growth by measuring T/C value at 15 mg/kg, iv administered on day 7 and 14 and measured on day 14; assay type: functional
Procedure, shortened: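 Male NMRI nu/nu mice, delivered at 4–6 weeks and quarantined at least 1 week, were implanted in the hind flank with cultured 22Rv1 cells. Mice were randomised at 80–200 mm³ tumour volume. Dosing was 15 mg/kg i.v. in 0.9% saline, given as three weekly treatments; controls received vehicle. Caliper tumour volumes were taken twice weekly, with T/C from group median relative tumour volumes, doubling/quadrupling times and body weight recorded.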

[2] = Toxicity in NMRI mouse xenografted with human 22Rv1 cells assessed as survival rate at 15 mg/kg, ip administered on day 7 and 14 and measured on day 49; assay type: organism-based; details: in vivo
[3] = Toxicity in NMRI mouse xenografted with human 22Rv1 cells assessed as body weight loss at 15 mg/kg, ip administered on day 7 and 14 and measured on day 49; assay type: organism-based; details: in vivo
CWR22R [4] = experiment: Antitumor activity against human 22Rv1 cells xenografted in NMRI mouse assessed as tumor volume doubling time at […] administered on day 7 and 14 (reference value: 2.7 day); assay type: functional
CWR22R [5] = experiment: Antitumor activity against human 22Rv1 cells xenografted in NMRI mouse assessed as tumor volume quadrupling time at […] administered on day 7 and 14 (reference value: 6.2 day); assay type: functional
CWR22R [6] = experiment: Antitumor activity against human 22Rv1 cells xenografted in NMRI mouse assessed as reduction of tumor volume at […] administered on day 7 and 14 and measured on day 20; assay type: functional, organism-based
CWR22R [7] = experiment: Antitumor activity against human 22Rv1 cells xenografted in NMRI mouse assessed as reduction of tumor volume at […] administered on day 7 and 14 and measured on day 10; assay type: functional, organism-based

In the case of `CC(=O)O[C@@]12CO[C@@H]1C[C@H](O)[C@@]1(C)C(=O)[C@H](O)C3=C(C)[C@@H](OC(=O)[C@H](O)[C@@H](NC(=O)OC(C)(C)C)c4ccccc4)C[C@@](O)([C@@H](OC(=O)c4ccccc4)[C@H]21)C3(C)C` [DOCETAXEL ANHYDROUS], the T/C (CWR22R [1]) is reported as 22.4%, the survival at 49 day [2] is reported as 100% and the Activity [3] is reported as 19.8%. For the same compound, the Time (CWR22R [4]) was 6.3 days, the Time (CWR22R [5]) was 43.2 days and the Activity (CWR22R [6]) was “Active”. The Activity (CWR22R [7]) was “Active”.
